According to ChEMBL document CHEMBL2417474, “Synthesis, antiproliferative and anti-inflammatory activities of some novel 6-aryl-2-(p-(methanesulfonyl)phenyl)-4,5-dihydropyridazi-3(2H)-ones” (Eur J Med Chem, 2013):

Assays:
Type in all cases: functional
RPMI-8226 = test: Growth inhibition of human RPMI8226 cells after 48 hrs by sulforhodamine B assay; settings: RPMI-8226, 48 h
Summary of the method: (§1)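 NCI 60-cell-line panel. Cells were grown in medium with 5% fetal calf serum and 2 mM L-glutamine, then preincubated 24 h in plates. Compounds were added from DMSO at five 10-fold concentrations from 100 to 0.01 µM and left on cells continuously for 48 h. Cell growth was read by sulforhodamine B protein stain. GI50 is the concentration that halves net protein increase relative to control cells.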

OVCAR-3 = test: Growth inhibition of human OVCAR3 cells after 48 hrs by sulforhodamine B assay; settings: OVCAR-3, 48 h; summary of the method: as §1
LOX IMVI = test: Growth inhibition of human LOXIMVI cells after 48 hrs by sulforhodamine B assay
Summary of the method: (§2)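 NCI 60-cell-line panel grown in RPMI-type medium with 5% fetal calf serum and 2 mM L-glutamine. Cells preincubated 24 h, then exposed continuously for 48 h to compound in DMSO at 10^-4 to 10^-8 M (five 10-fold levels). Growth read by SRB protein stain. GI50 is the concentration giving a 50% reduction in net protein increase relative to control cells.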

[1] = Growth inhibition of human Hs 578T cells assessed as cell growth at 10 uM after 48 hrs by sulforhodamine B assay; settings: read-out: Activity
K562 = test: Growth inhibition of human K562 cells after 48 hrs by sulforhodamine B assay; settings: K562, 48 h; summary of the method: as §2
SNB-19 = test: Growth inhibition of human SNB19 cells after 48 hrs by sulforhodamine B assay; settings: SNB-19, 48 h; summary of the method: as §1
[2] = Growth inhibition of human EKVX cells after 48 hrs by sulforhodamine B assay; summary of the method: as §2
PC-3 [3] = test: Growth inhibition of human PC3 cells assessed as cell growth at 10 uM after 48 hrs by sulforhodamine B assay; settings: PC-3, 48 h, read-out: Activity
M14 = test: Growth inhibition of human M14 cells assessed as cell growth at 10 uM after 48 hrs by sulforhodamine B assay; settings: M14, 48 h, read-out: Activity
RXF 393 = test: Growth inhibition of human RXF393 cells after 48 hrs by sulforhodamine B assay; settings: RXF 393, 48 h; summary of the method: as §1
SK-OV-3 = test: Growth inhibition of human SKOV3 cells assessed as cell growth at 10 uM after 48 hrs by sulforhodamine B assay; settings: SK-OV-3, 48 h, read-out: Activity
A549 [4] = test: Growth inhibition of human A549/ATCC cells assessed as cell growth at 10 uM after 48 hrs by sulforhodamine B assay; settings: A549, 48 h, read-out: Activity
SF-268 = test: Growth inhibition of human SF268 cells after 48 hrs by sulforhodamine B assay; settings: SF-268, 48 h; summary of the method: as §1
SK-MEL-5 = test: Growth inhibition of human SK-MEL-5 cells assessed as cell growth at 10 uM after 48 hrs by sulforhodamine B assay; settings: SK-MEL-5, 48 h, read-out: Activity
SK-MEL-28 = test: Growth inhibition of human SK-MEL-28 cells assessed as cell growth at 10 uM after 48 hrs by sulforhodamine B assay; settings: SK-MEL-28, 48 h, read-out: Activity
UACC-257 = test: Growth inhibition of human UACC257 cells assessed as cell growth at 10 uM after 48 hrs by sulforhodamine B assay; settings: UACC-257, 48 h, read-out: Activity
Summary of the method: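 Single-dose NCI screen. Tumor lines were cultured in medium with 5% fetal calf serum and 2 mM L-glutamine, preincubated 24 h, then given compound in DMSO. After 48 h continuous exposure, cell growth was estimated by sulforhodamine B protein assay.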

SN12C = test: Growth inhibition of human SN12C cells assessed as cell growth at 10 uM after 48 hrs by sulforhodamine B assay; settings: read-out: Activity
COLO 205 [5] = test: Growth inhibition of human COLO205 cells after 48 hrs by sulforhodamine B assay; settings: COLO 205, 48 h; summary of the method: as §2
MCF7 = test: Growth inhibition of human MCF7 cells assessed as cell growth at 10 uM after 48 hrs by sulforhodamine B assay; settings: MCF7, 48 h, read-out: Activity
COLO 205 [6] = test: Growth inhibition of human COLO205 cells assessed as cell growth at 10 uM after 48 hrs by sulforhodamine B assay; settings: COLO 205, 48 h, read-out: Activity
Rattus norvegicus = test: Antiinflammatory activity in Wistar rat assessed as inhibition of carrageenan-induced paw edema at 0.05 mmol/kg, po administered 30 mins prior challenge measured after 3 hrs
Summary of the method: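 Wistar rats of either sex, 150–175 g, fasted 16 h, 6 per group. Dosed orally at 0.05 mmol/kg, suspended in 1% CMC in water (10 ml/kg). 30 min later, 0.1 ml of 1% carrageenan in saline injected subplantar into the left hind paw. Paw volume read by plethysmometer at 0, 3 and 5 h. % inhibition = (1 − Vt/Vc) × 100 against the vehicle group.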

HL-60(TB) = test: Growth inhibition of human HL-60(TB) cells assessed as cell growth at 10 uM after 48 hrs by sulforhodamine B assay; settings: HL-60, 48 h, read-out: Activity
NCI-H460 = test: Growth inhibition of human NCI-H460 cells after 48 hrs by sulforhodamine B assay; settings: NCI-H460, 48 h; summary of the method: as §1
OVCAR-8 = test: Growth inhibition of human OVCAR8 cells after 48 hrs by sulforhodamine B assay; settings: OVCAR-8, 48 h; summary of the method: as §1
A549 [7] = test: Growth inhibition of human A549/ATCC cells after 48 hrs by sulforhodamine B assay; settings: A549, 48 h; summary of the method: as §2
NCI-H522 = test: Growth inhibition of human NCI-H522 cells assessed as cell growth at 10 uM after 48 hrs by sulforhodamine B assay; settings: NCI-H522, 48 h, read-out: Activity
HOP-92 = test: Growth inhibition of human HOP92 cells after 48 hrs by sulforhodamine B assay; settings: HOP-92, 48 h; summary of the method: as §2
A498 = test: Growth inhibition of human A498 cells after 48 hrs by sulforhodamine B assay; settings: A498, 48 h; summary of the method: as §2
PC-3 [8] = test: Growth inhibition of human PC3 cells after 48 hrs by sulforhodamine B assay; settings: PC-3, 48 h; summary of the method: as §1
[9] = read-out: LC50 (the source's name)

For `Cc1cc(O)ccc1C1=NN(c2ccc(S(C)(=O)=O)cc2)C(=O)CC1`, the GI50 (RPMI-8226) was 25.6 µM, the TGI (RPMI-8226) was > 100 µM and the CC50 (RPMI-8226; [9]) was > 100 µM. For the same molecule, the GI50 (OVCAR-3) was 3.41 µM, the LC50 (lethal concentration, 50% net cell kill) (OVCAR-3) was > 100 µM and the TGI (OVCAR-3) was 9.44 µM. The GI50 (LOX IMVI) was 7.25 µM, the TGI (LOX IMVI) was > 100 µM and the CC50 (LOX IMVI; [9]) was > 100 µM. The growth at 10 µM [1] was 87%, the GI50 (K562) was 3.74 µM and the TGI (K562) was > 100 µM. The CC50 (K562; [9]) was > 100 µM, the GI50 (SNB-19) was 50.4 µM and the TGI (SNB-19) was > 100 µM. For the same molecule, the CC50 (SNB-19; [9]) was > 100 µM, the GI50 [2] was 57.9 µM and the TGI [2] was > 100 µM. For the same molecule, the CC50 [2, 9] was > 100 µM, the growth at 10 µM (PC-3 [3]) was 77.9% and the growth at 10 µM (M14) was 49.2%. The GI50 (RXF 393) was 12.8 µM, the LC50 (50% lethal concentration) (RXF 393) was > 100 µM and the TGI (RXF 393) was > 100 µM. It also gave a growth at 10 µM (SK-OV-3) of 85%, a growth at 10 µM (A549 [4]) of 72.2% and a GI50 (SF-268) of 40 µM. For the same molecule, the TGI (SF-268) was > 100 µM, the CC50 (SF-268; [9]) was > 100 µM and the growth at 10 µM (SK-MEL-5) was 68.3%. For the same molecule, the growth at 10 µM (SK-MEL-28) was 81.2%, the growth at 10 µM (UACC-257) was 93% and the growth at 10 µM (SN12C) was 90.3%. For the same molecule, the GI50 (COLO 205 [5]) was 6.62 µM, the TGI (COLO 205 [5]) was 74.4 µM and the CC50 (COLO 205 [5]; [9]) was > 100 µM. For the same molecule, the growth at 10 µM (MCF7) was 82.8%, the growth at 10 µM (COLO 205 [6]) was 65.8% and the inhibition in vivo at 50 µmol/kg (Rattus norvegicus) was 33.3%. For the same molecule, the growth at 10 µM (HL-60(TB)) was 52.6%, the GI50 (NCI-H460) was 3.87 µM and the TGI (NCI-H460) was > 100 µM. The CC50 (NCI-H460; [9]) was > 100 µM, the GI50 (OVCAR-8) was 12.3 µM and the LC50 (OVCAR-8) was > 100 µM. The TGI (OVCAR-8) was > 100 µM, the GI50 (A549 [7]) was 6.2 µM and the TGI (A549 [7]) was > 100 µM. The CC50 (A549 [7]; [9]) was > 100 µM, the growth at 10 µM (NCI-H522) was 2.39% and the GI50 (HOP-92) was 6.49 µM. For the same molecule, the TGI (HOP-92) was > 100 µM, the CC50 (HOP-92; [9]) was > 100 µM and the GI50 (A498) was 2.78 µM. For the same molecule, the TGI (A498) was 45.4 µM, the CC50 (A498; [9]) was > 100 µM and the GI50 (PC-3 [8]) was 14.8 µM. For the same molecule, the LC50 (PC-3 [8]) was > 100 µM and the TGI (PC-3 [8]) was > 100 µM.
